Assay results reported in ChEMBL document CHEMBL1128454, “Cyclization-activated prodrugs: N-(substituted 2-hydroxyphenyl and 2-hydroxypropyl)carbamates based on ring-opened derivatives of active benzoxazolones and oxazolidinones as mutual prodrugs of acetaminophen” (J Med Chem, 1995).

Columns and labels:
[1] = Compound was evaluated for its hydrolysis half life obtained from the relation Kobs was measured in a pH 7.4 phosphate buffer at 37 degree C (micro = 0.5 M ).; type: ADME; conditions: for half-life: phosphate buffer
Method in brief: (§1)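 Prodrug hydrolysed in pH 7.40 phosphate buffer at 37 °C (some runs at 25 °C) and monitored by UV spectrophotometry until product formation, about 10 half-lives. First-order kobsd from ln(OD) vs time, with pH checked before and after. Half-life taken as 0.693/kobsd.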

[2] = Compound was evaluated for its rate constant (Kp) which are average values of Kobs measured in the pH range 10-11 at 25 degree C (micro = 0.5 M ).; type: ADME
Method in brief: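 Spectrophotometric hydrolysis in aqueous NaOH or carbonate/borax buffers, 25 °C, ionic strength 0.5 M. kp is the average of kobsd values measured over pH 10-11 (the pH-independent plateau). kobsd came from first-order ln(OD) vs time plots. Error in each rate constant about ±3%.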

[3] = Compound was evaluated for pKa; type: physicochemical
Method in brief: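 Apparent kinetic pKa obtained by fitting the pH-rate profile (log kobsd vs pH, UV-monitored hydrolysis in NaOH and carbonate, borax, Tris or phosphate buffers) to a rate law combining the pH-independent constant with the acid dissociation constant of the prodrug hydroxyl.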

[4] = its hydrolysis half life in rat plasma (pH 7.4); type: ADME, organism-based
Method in brief: (§2)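 Prodrug in acetonitrile or dioxane added to 0.05 M phosphate buffer pH 7.40 containing 80% human or rat plasma, about 0.04 mg/mL initial, at 37 or 25 °C. Aliquots quenched and deproteinized with 0.05 M methanolic HCl, centrifuged, then analysed by reversed-phase HPLC with diode-array detection. First-order constants from ln plots of drug or prodrug concentration vs time.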

[5] = its hydrolysis half life in human plasma (pH 7.4); type: ADME, organism-based; method in brief: as §2
[6] = its hydrolysis half life in phosphate buffer (pH 7.4); type: ADME; method in brief: as §1
[7] = its bimolecular rate constant (KOH) at 25 degree C (m = 0.5); type: ADME
Method in brief: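 Hydrolysis followed by UV spectrophotometry in aqueous NaOH or buffer (carbonate, borax, Tris, phosphate) at 25 °C, ionic strength 0.5 M. Second-order constant kOH taken from the linear plot of kobsd vs [OH-] over the pH-dependent region. kobsd came from ln(OD) vs time plots. pH in the cell was read before and after reaction.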

SMILES | half-life [1] | Kp [2] | pKa [3] | further results
COc1ccc(OC(=O)Nc2cc(Cl)ccc2O)cc1 | 0.37 min | 0.0976 s⁻¹ | 10.2 | 
O=C(Nc1cc(Cl)ccc1O)OCC(Cl)(Cl)Cl | 276000 min | 1.14 s⁻¹ | 12.7 | half-life ([4]; read-out: T1/2): 7.5 min; half-life ([5]; read-out: T1/2): 10.1 min
CC(=O)Nc1ccc(OC(=O)NCC(O)COc2cc(C)cc(C)c2)cc1 (configuration not stated) |  |  |  | half-life [6]: 416 min; half-life ([4]; read-out: T1/2): 62 min; half-life ([5]; read-out: T1/2): 45 min
O=C(Nc1cc(Cl)ccc1O)Oc1cccc(C(F)(F)F)c1 | 0.0518 min | 0.7 s⁻¹ | 8.97 | 
CC#CCOC(=O)Nc1cc(Cl)ccc1O |  | 5.93e-06 s⁻¹ | 14.2 | 
C#CCOC(=O)Nc1cc(Cl)ccc1O |  | 0.00025 s⁻¹ | 13.6 | T1/2 ([1]; buffer): 108 min
CNC(=O)Oc1ccc(NC(C)=O)cc1 |  |  |  | KOH [7]: 11.5 M⁻¹ s⁻¹
CC(=O)Nc1ccc(OC(=O)Nc2cc(C(=O)c3ccccc3)ccc2O)cc1 | 0.233 min | 0.0221 s⁻¹ | 9.49 | half-life [6]: 0.233 min; half-life ([4]; read-out: T1/2): 2.9 min; half-life ([5]; read-out: T1/2): 10.2 min
O=C(Nc1cc(Cl)ccc1O)Oc1ccccc1 | 0.2 min | 0.169 s⁻¹ | 10 | 
CC(C)(C)OC(=O)Nc1ccc(OC(=O)Nc2cc(Cl)ccc2O)cc1 | 0.187 min | 0.184 s⁻¹ | 9.8 | 
COC(=O)Nc1cc(Cl)ccc1O | 105000 min | 1.05e-06 s⁻¹ | 15.5 | 
COc1ccccc1OCC(O)CNC(=O)Oc1ccc(NC(C)=O)cc1 (configuration not stated) |  |  |  | half-life [6]: 371 min; half-life ([4]; read-out: T1/2): 58 min; KOH [7]: 10.5 M⁻¹ s⁻¹; half-life ([5]; read-out: T1/2): 59 min
CC(=O)Nc1ccc(OC(=O)Nc2ccc(C(=O)c3ccccc3)cc2O)cc1 | 0.0965 min | 0.119 s⁻¹ | 9.49 | half-life [6]: 0.097 min; half-life [4]: 0.233 min; half-life [5]: 1 min
COc1ccccc1OCC(CNC(=O)Oc1ccc(NC(C)=O)cc1)OC (configuration not stated) |  |  |  | half-life [6]: 502 min; half-life ([4]; read-out: T1/2): 153 min; half-life ([5]; read-out: T1/2): 134 min
O=C(Nc1cc(Cl)ccc1O)OCC(F)(F)F | 2.58 min | 0.014 s⁻¹ | 12.4 | 
CCOC(=O)Nc1cc(Cl)ccc1O | 418000 min | 8.63e-07 s⁻¹ | 16 | 
O=C(Nc1cc(Cl)ccc1O)Oc1cccc(Cl)c1 | 0.0634 min | 0.503 s⁻¹ | 9.02 | 
O=C(Nc1cc(Cl)ccc1O)OCC(Cl)Cl | 42.5 min | 0.000806 s⁻¹ | 13.2 | half-life ([4]; read-out: T1/2): 53.8 min; half-life ([5]; read-out: T1/2): 105 min
O=C(Nc1cc(Cl)ccc1O)OCCCl |  | 2.75e-06 s⁻¹ | 14.3 | 
CC(=O)Nc1ccc(OC(=O)Nc2cc(Cl)ccc2O)cc1 | 0.118 min | 0.205 s⁻¹ | 9.49 | half-life [6]: 0.118 min; half-life [4]: 0.833 min; half-life [5]: 1.1 min
COc1ccc(Cl)cc1NC(=O)Oc1ccc(NC(C)=O)cc1 |  |  |  | KOH [7]: 510 M⁻¹ s⁻¹
CC(=O)Nc1cccc(OC(=O)Nc2cc(Cl)ccc2O)c1 | 0.125 min | 0.279 s⁻¹ | 9.38 | 
Cl.Nc1ccc(OC(=O)Nc2cc(Cl)ccc2O)cc1 | 0.383 min | 0.0806 s⁻¹ | 10.4 | 
